# From PubChem BioAssay
# Biofilm kill mix: clotrimazole potentiators killing C. albicans biofilm, primary screen, 4-compound mixtures | C. albicans biofilm persisters + clotrimazole, fluorescence viability; primary screen in compound mixtures of four per well | actives 0.02% (n = 120,000) | AID 1242, 2008 | inhibition, % at 7.6 µM;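 active = inhibition above 30.3% in the primary screen of four-compound pools, then above 30% when the compound was retested; inconclusive = passed the primary limit but could not be retested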;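 note: compounds exposed to preformed 24 h biofilms for 48 h; 0% = untreated biofilm control and 100% = clotrimazole plus chlorhexidine kill blank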
#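 Test system: C. albicans biofilms. Buffer or medium: RPMI/MOPS medium, pH 7.0. Timing: 48 h compound exposure at 37 °C. Technique: Alamar Blue fluorescence. Evaluation: percent inhibition of biofilm viability.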
# ROMK mod: ROMK potassium channel modulators, primary screen, cell-based, thallium flux, MLSMR library | Tet-inducible ROMK, thallium flux fluorescence; actives lie on both sides | actives 2% (n = 130,000) | B-score at 10 µM;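 active = signal ratio slope over the read window, or its plate-corrected B-score, at least 3 SD from the plate mean, either direction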;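 note: B-score of the F/F0 ratio slope over 7 to 12 s after thallium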
# Target sequence (P48048 whole entry, looked up): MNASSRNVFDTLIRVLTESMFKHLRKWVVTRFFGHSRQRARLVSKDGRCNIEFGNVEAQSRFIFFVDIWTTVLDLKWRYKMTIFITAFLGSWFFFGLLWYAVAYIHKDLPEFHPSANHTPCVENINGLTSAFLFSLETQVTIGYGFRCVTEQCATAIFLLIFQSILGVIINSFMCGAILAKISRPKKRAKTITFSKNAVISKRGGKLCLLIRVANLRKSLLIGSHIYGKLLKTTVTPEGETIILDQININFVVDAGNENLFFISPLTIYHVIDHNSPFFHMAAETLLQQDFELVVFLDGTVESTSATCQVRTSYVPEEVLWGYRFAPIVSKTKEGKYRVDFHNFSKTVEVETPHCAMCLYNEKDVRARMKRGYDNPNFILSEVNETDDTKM
# ROMK hit retest: ROMK channel modulator hit retest, confirmation, cell-based, thallium flux, duplicate, resupplied hits. normalized thallium flux (F/F0 slope) at 10 µM. AID 1917, 2009. shares compounds with ROMK mod. actives 54% (n = 3,000). fluorescence ratio; active compounds read low;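 active = Flux at 10 µM at least 3 SD below or above vehicle control mean in one or both replicates; inconclusive = no clear call, values can overlap the other calls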
# * marks the source's active call; other numbers are inactive results; u = inconclusive; x = no result given. The sample as a whole holds a higher share of hits than the screen did.
SMILES,Biofilm kill mix,ROMK mod,ROMK hit retest
Cc1ccccc1C(=O)Nc1ccc(-c2nnc(SC(C)C(=O)O)n2C)cc1 (stereo unspecified),18,x,0.079
CC1CN(C(=O)c2ccccc2)c2ccccc2NC1=O (stereo unspecified),9,-1.5*,0.078
O=C(Nc1ccccc1Cl)c1csc(-c2cccnc2)n1,30,5.2*,0.1*
Cc1ccc(/C=C/C2=NN(Cc3ccccc3Cl)C(=O)CC2)cc1,x,0.092,x
Cc1[nH]nc2c1C(c1ccoc1)C(C#N)=C(N)O2 (stereo unspecified),x,-3.2,x
CC(=O)N1CCN(C(=O)CCc2nnc(CCCCc3ccccc3)o2)CC1,21,0.078,x
COC(=O)c1ccc(CSc2nc3c(cnn3-c3ccc(C)c(C)c3)c(=O)[nH]2)o1,-1,x,x
COc1cccc(/C=N/n2c(N)nc3ccccc32)c1OC,x,6.6*,0.11*
Cc1cnc(C)c(N2CCN(Cc3cn(C)nc3-c3cccc(Cl)c3)CC2)n1,0,-0.87,x
COCCN1CCN(Cc2cn(C)nc2-c2ccc(Oc3ccccc3)cc2)CC1,17,x,x
COc1ccc(CN(CCN(C)C)c2ccccn2)cc1,17,x,x
O=C(c1cc(Sc2cccc(Cl)c2)nc2ccccc12)N1CCN(c2ccccn2)CC1,16,-0.82,0.078
N#Cc1ccccc1Cn1c(=O)n(CCC(=O)NCc2ccco2)c(=O)c2ccccc21,17,1.7,x
COc1ccc(Cn2nnnc2C(c2ccccc2Cl)N2CCN(C3CCCC3)CC2)cc1 (stereo unspecified),x,-4.8*,0.051*
CC(C)(C)C1=CC(=Nc2ccccc2N)C=C(C(C)(C)C)C1=O,13,0.043,x
N#Cc1ccccc1Cn1c(=O)n(CCCC(=O)NCc2ccc3c(c2)OCO3)c(=O)c2ccccc21,-1,3.6*,0.086
O=C1C2C3C=CC(C2C(=O)N1c1ccccc1O)C1C2C(=O)N(c4ccccc4O)C(=O)C2C31 (stereo unspecified),27,-0.32,x
Cc1oc2cc(O)ccc2c(=O)c1-c1ccccc1,22,0.011,x
CC(C)(C)C(=O)Nc1nc2ccc(S(C)(=O)=O)cc2s1,5,-0.2,x
COc1ccc(S(=O)(=O)N(C)C)cc1NC(=O)COC(=O)c1nn(C)c(=O)c2ccccc12,14,0.19,x
Cc1noc(C)c1COC(=O)c1cc(=O)[nH]c2ccccc12,x,0.29,x
Cc1ccc(-c2csc(NC(=O)COc3ccc(N(C)S(=O)(=O)c4ccc(C)cc4)cc3)n2)cc1,19,x,x
COCCn1c(SCC(=O)N2CCCc3ccccc32)nc2ccccc2c1=O,x,-2.7*,0.063*
Cc1ccc(-n2c(-c3c(-c4ccccc4)noc3C)n[nH]c2=S)cc1,x,0.71,x
COc1ccc(N2CCN(CC(O)COCCOc3ccc(Br)cc3)CC2)cc1 (stereo unspecified),10,-2.4*,0.058*
SMILES,Biofilm kill mix,ROMK mod,ROMK hit retest
Cc1cccc(N2CCN(C(=O)c3cc4n(n3)C(C(F)(F)F)CC(c3ccco3)N4)CC2)c1C (stereo unspecified),x,0.66,x
COC(=O)c1c(NC(=O)COC(=O)c2ccc(NC(=O)CC#N)cc2)sc2c1CCCCC2,32,0.32,x
CCCNC(=S)Nc1cccc(C(F)(F)F)c1,-4,-0.57,u
COc1cccc(CSc2nc3ccccc3[nH]2)c1,6,x,x
COc1ccc([N+](=O)[O-])cc1NC(=S)NC(=O)C(C)(C)C,9,0.2,x
O=C(Cn1cc(C(F)(F)F)ccc1=O)N/N=C/c1ccc(Cl)c(Cl)c1,9,x,x
Cc1ccc(C(=O)NC(C)C(c2cccs2)N2CCCC2)s1 (stereo unspecified),17,-3.6*,0.072
COc1cc(C)ccc1S(=O)(=O)N1CCCCCC1,26,0.69,x
O=c1c2ccccc2nc(-c2ccc(Cl)cc2Cl)n1O,25,0.58,x
COc1ccc(C)cc1NC(=O)CN1CCN(c2ccc(F)cc2)CC1,x,-1.9,x
CCC(Sc1nc2ccccc2o1)C(=O)Nc1nnc(C)s1 (stereo unspecified),9,0.083,x
Cn1nc2c3ccccc3n(Cc3ccc(F)cc3)c2nc1=S,19,0.71,x
CN(C)c1nc(N(C)C)n(C(=O)c2cccs2)n1,12,-0.19,x
CCCNC(=S)N1CCN(C(c2ccccc2)c2ccccc2)CC1,-10,-3.2*,0.082
CNC(=S)N/N=C/c1cn(Cc2ccc(F)cc2)c2ccccc12,13,x,x
COc1ccccc1CNCC(=O)Nc1cc(S(=O)(=O)N2CCCCCC2)ccc1Cl,17,x,0.066*
CCOC(=O)N1CCC(NC(=O)c2cccs2)CC1,11,0.76,x
Cc1cc(C)cc(Nc2ncnc3nc[nH]c23)c1,19,-0.07,x
CCN1CC=C2C(C#N)=C(N)C(C#N)(C#N)C(CCc3ccccc3)C2C1 (stereo unspecified),x,x,0.057*
COc1ccc(C=C2c3ccccc3C(=O)c3ccccc32)c(OC)c1,29,2.8*,0.093
COc1cccc(-n2c(O)c(C=NCc3ccccn3)c3ccccc3c2=O)c1,18,0.31,x
CCCC(=O)N1CCN(c2nc(CC(C)C)c3c(c2C#N)CCC3)CC1,x,-4.2*,0.066*
Cc1ccc(Cn2c(CN3CCN(C(=O)c4ccco4)CC3)nc3c2c(=O)n(C)c(=O)n3C)cc1,x,2.6*,0.092
Oc1ccc(Cl)cc1C=Nc1ccccc1Br,17,0.45,x
CCOC(=O)C(Cc1ccc(OC)c([N+](=O)[O-])c1)NC(=O)CCC(=O)Nc1ccc(OC)cc1 (stereo unspecified),19,0.0099,x
SMILES,Biofilm kill mix,ROMK mod,ROMK hit retest
CCN(C1CCCCC1)S(=O)(=O)c1cc(C)ccc1OC,x,-1.6,x
O=C(Nc1ccc(S(=O)(=O)Nc2nccs2)cc1)c1cc(-c2ccccn2)nc2ccccc12,13,0.89,x
CC1(c2ccccc2)CC(C)(C)N(C(=O)C2CCCO2)c2ccccc21 (stereo unspecified),x,-3.6*,0.058*
CCOc1ccc(S(=O)(=O)Nc2nc3ccccc3nc2-n2ccc(=NC(=O)c3cccs3)cc2)cc1,20,-2.6*,0.059*
CCc1ccc(S(=O)(=O)NCc2csc(C)n2)s1,2,-0.05,x
COc1cccc(C2CC(c3c(-c4ccccc4)c4cc(Cl)ccc4[nH]c3=O)=NN2S(C)(=O)=O)c1OC (stereo unspecified),x,-0.76,x
COc1cc(/C=N/NC(=O)NC2CCCCC2)ccc1O,22,x,x
O=C(Nc1cccc(-c2cn3cccnc3n2)c1)c1ccc2c(c1)OCO2,x,x,0.079
COc1ncnc2c1NC1=C(S2)C(=NCCC(=O)O)CC(C)(C)C1,x,x,0.05*
CCCCOc1ccc(S(=O)(=O)NNC(=O)c2cc3ccccc3o2)cc1,2,-0.97,x
O=C(O)/C=C/C(=O)NCCC1=CCCCC1,15,-0.077,x
CC1=CC(C/C(C)=C/COc2ccc3ccc(=O)oc3c2)OC1=O (stereo unspecified),19,x,x
CCOC(=O)Cc1csc(NC(=O)CSc2ncnc3c2cnn3-c2ccccc2Cl)n1,x,x,0.054*
COCCNC(=O)C12CC3CC(CC(Cl)(C3)C1)C2,22,x,x
O=C(/C=C/c1ccc(Br)cc1)c1ccco1,19,-5.4*,u
COc1ccc(C(C[N+](=O)[O-])c2c(-c3ccccc3)cc3ccccn23)cc1 (stereo unspecified),x,-3.7*,0.084
C=CCOC(=O)C1=C(C)OC(N)=C(C#N)C1c1ccoc1 (stereo unspecified),x,0.16,x
